Experimental data as given in ChEMBL document CHEMBL5724801, “EUbOPEN Chemogenomics Library - Multiplex” (2024).
Where “and” joins values, the source holds several entries; their conditions need not be identical. Equal entries are not always repeated.

test system: Fibroblast; assay: Multiplex assay against human fibroblast; type: toxicity, cell-based; conditions: 12 h, 1 µM, compound concentration 1 uM
Outline: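 Cells were classed with CellPathfinder machine-learning gating, first as Hoechst high-intensity objects or normal cells, then (normal cells) as healthy, pyknosed or fragmented nuclei, and finally (pyknosed cells) as mitotic or apoptotic. Staining of live cells at seeding used Hoechst33342, BioTracker Green Microtubule Cytoskeleton Dye, MitoTracker Red and Annexin V Alexa Fluor 680, with imaging on a CQ1 microscope at 37°C and 5% CO2 after compound addition. Tubulin, mitochondrial-mass and membrane-permeability phenotypes are per cents of healthy-nucleus cells.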

SMILES	Population Apoptotic (%)	Population Fragmented Nuclei (%)	Population Healthy Nuclei (%)	Population Hoechst High Intensity Objects (%)	Population Membrane Permeable-Phenotype (%)	Population Mitochondria Different-Phenotype (%)	Population Mitotic Cells (%)	Population Normal (%)	Population Pyknosed Nuclei (%)	Population Tubulin-Different-Phenotype (%)
COc1cc(C(=O)N(CCCc2ccccc2)Cc2ccc(CC(=O)O)cc2)cc(OC)c1C	63% and 42%	14% and 37%	73% and 45%	2% and 4%	0% and 11%	0% and 5%	36% and 57%	97% and 95%	12% and 16%	15% and 36%
FC(F)(F)c1ccccc1-c1cc(C(F)(F)F)c2[nH]c(C3=NOC4(CCCCC4)C3)nc2c1	11.43% and 13.33%	11.76% and 2.87%	56.56% and 79.89%	0%	8% and 4.32%	4.8% and 10.07%	88.57% and 86.67%	100%	31.67% and 17.24%	12.8% and 20.14%

same assay, conditions: 12 h, 1 µM, compound concentration 1 uM

SMILES	Total Cell Count
COc1cc(C(=O)N(CCCc2ccccc2)Cc2ccc(CC(=O)O)cc2)cc(OC)c1C	160 and 176
FC(F)(F)c1ccccc1-c1cc(C(F)(F)F)c2[nH]c(C3=NOC4(CCCCC4)C3)nc2c1	221 and 174

same assay, conditions: 12 h, 10 µM, compound concentration 10 uM

SMILES	Population Apoptotic (%)	Population Fragmented Nuclei (%)	Population Healthy Nuclei (%)	Population Hoechst High Intensity Objects (%)	Population Membrane Permeable-Phenotype (%)	Population Mitochondria Different-Phenotype (%)	Population Mitotic Cells (%)	Population Normal (%)	Population Pyknosed Nuclei (%)	Population Tubulin-Different-Phenotype (%)
COc1cc(C(=O)N(CCCc2ccccc2)Cc2ccc(CC(=O)O)cc2)cc(OC)c1C	41% and 45%	16% and 25%	70% and 61%	2% and 4%	0% and 7%	5% and 4%	58% and 54%	97% and 95%	12% and 13%	28% and 47%
FC(F)(F)c1ccccc1-c1cc(C(F)(F)F)c2[nH]c(C3=NOC4(CCCCC4)C3)nc2c1	7.62% and 14.29%	10% and 8.05%	42.27% and 63.79%	0%	12.9% and 5.41%	19.35% and 15.32%	92.38% and 85.71%	100%	47.73% and 28.16%	30.11% and 51.35%

same assay, conditions: 12 h, 10 µM, compound concentration 10 uM

SMILES	Total Cell Count
COc1cc(C(=O)N(CCCc2ccccc2)Cc2ccc(CC(=O)O)cc2)cc(OC)c1C	197 and 181
FC(F)(F)c1ccccc1-c1cc(C(F)(F)F)c2[nH]c(C3=NOC4(CCCCC4)C3)nc2c1	220 and 174

same assay, conditions: 24 h, 1 µM, compound concentration 1 uM

SMILES	Population Apoptotic (%)	Population Healthy Nuclei (%)	Population Hoechst High Intensity Objects (%)	Population Membrane Permeable-Phenotype (%)	Population Mitochondria Different-Phenotype (%)	Population Mitotic Cells (%)	Population Normal (%)	Population Pyknosed Nuclei (%)	Population Tubulin-Different-Phenotype (%)	Total Cell Count
COc1cc(C(=O)N(CCCc2ccccc2)Cc2ccc(CC(=O)O)cc2)cc(OC)c1C	68% and 52%	77% and 41%	1% and 4%	0% and 1%	0% and 6%	31% and 48%	98% and 95%	10% and 13%	13% and 28%	156 and 189
FC(F)(F)c1ccccc1-c1cc(C(F)(F)F)c2[nH]c(C3=NOC4(CCCCC4)C3)nc2c1	10.91% and 15.62%	69.76% and 78.19%	0%	3.47% and 3.4%	7.51% and 4.08%	89.09% and 84.38%	100%	22.18% and 17.02%	17.92% and 18.37%	248 and 188

same assay, conditions: 24 h, 1 µM, compound concentration 1 uM

SMILES	Population Fragmented Nuclei (%)
FC(F)(F)c1ccccc1-c1cc(C(F)(F)F)c2[nH]c(C3=NOC4(CCCCC4)C3)nc2c1	8.06% and 4.79%

same assay, conditions: 24 h, 10 µM, compound concentration 10 uM

SMILES	Population Apoptotic (%)	Population Fragmented Nuclei (%)	Population Healthy Nuclei (%)	Population Hoechst High Intensity Objects (%)	Population Membrane Permeable-Phenotype (%)	Population Mitochondria Different-Phenotype (%)	Population Mitotic Cells (%)	Population Normal (%)	Population Pyknosed Nuclei (%)	Population Tubulin-Different-Phenotype (%)
COc1cc(C(=O)N(CCCc2ccccc2)Cc2ccc(CC(=O)O)cc2)cc(OC)c1C	55% and 40%	12% and 25%	76% and 61%	1% and 4%	1% and 5%	6% and 0%	45% and 59%	98% and 96%	10% and 13%	25% and 41%
FC(F)(F)c1ccccc1-c1cc(C(F)(F)F)c2[nH]c(C3=NOC4(CCCCC4)C3)nc2c1	13% and 17.86%	7.66% and 9.09%	44.5% and 60.96%	0%	7.53% and 4.39%	25.81% and 29.82%	87% and 82.14%	100%	47.85% and 29.95%	69.89% and 65.79%

same assay, conditions: 24 h, 10 µM, compound concentration 10 uM

SMILES	Total Cell Count
COc1cc(C(=O)N(CCCc2ccccc2)Cc2ccc(CC(=O)O)cc2)cc(OC)c1C	192 and 175
FC(F)(F)c1ccccc1-c1cc(C(F)(F)F)c2[nH]c(C3=NOC4(CCCCC4)C3)nc2c1	209 and 187

same assay, conditions: 48 h, 1 µM, compound concentration 1 uM

SMILES	Population Apoptotic (%)	Population Fragmented Nuclei (%)	Population Healthy Nuclei (%)	Population Hoechst High Intensity Objects (%)	Population Membrane Permeable-Phenotype (%)	Population Mitochondria Different-Phenotype (%)	Population Normal (%)	Population Pyknosed Nuclei (%)	Population Tubulin-Different-Phenotype (%)	Total Cell Count
COc1cc(C(=O)N(CCCc2ccccc2)Cc2ccc(CC(=O)O)cc2)cc(OC)c1C	90% and 52%	21% and 50%	72% and 41%	1% and 2%	0% and 3%	0% and 9%	98% and 97%	6% and 8%	17% and 40%	168 and 211
FC(F)(F)c1ccccc1-c1cc(C(F)(F)F)c2[nH]c(C3=NOC4(CCCCC4)C3)nc2c1	20.83% and 16.67%	8.37% and 6.59%	82.51% and 86.81%	0%	1.38% and 1.27%	10.14% and 2.53%	100%	9.13% and 6.59%	7.83% and 18.99%	263 and 182

same assay, conditions: 48 h, 1 µM, compound concentration 1 uM

SMILES	Population Mitotic Cells (%)
FC(F)(F)c1ccccc1-c1cc(C(F)(F)F)c2[nH]c(C3=NOC4(CCCCC4)C3)nc2c1	79.17% and 83.33%

same assay, conditions: 48 h, 10 µM, compound concentration 10 uM

SMILES	Population Apoptotic (%)	Population Fragmented Nuclei (%)	Population Healthy Nuclei (%)	Population Hoechst High Intensity Objects (%)	Population Membrane Permeable-Phenotype (%)	Population Mitochondria Different-Phenotype (%)	Population Mitotic Cells (%)	Population Normal (%)	Population Pyknosed Nuclei (%)	Population Tubulin-Different-Phenotype (%)
COc1cc(C(=O)N(CCCc2ccccc2)Cc2ccc(CC(=O)O)cc2)cc(OC)c1C	77% and 58%	25% and 38%	65% and 54%	2% and 5%	1% and 5%	5% and 3%	22% and 41%	97% and 94%	9% and 6%	32% and 46%
FC(F)(F)c1ccccc1-c1cc(C(F)(F)F)c2[nH]c(C3=NOC4(CCCCC4)C3)nc2c1		9.33% and 11.92%	78.22% and 73.06%	0%	0.57% and 4.26%	13.64% and 7.8%	96.43% and 55.17%	100%	12.44% and 15.03%	38.64% and 60.99%

same assay, conditions: 48 h, 10 µM, compound concentration 10 uM

SMILES	Total Cell Count
COc1cc(C(=O)N(CCCc2ccccc2)Cc2ccc(CC(=O)O)cc2)cc(OC)c1C	195 and 187
FC(F)(F)c1ccccc1-c1cc(C(F)(F)F)c2[nH]c(C3=NOC4(CCCCC4)C3)nc2c1	225 and 193
